This passage reports selectivity ratio, EC50 and CC50 results from ChEMBL document CHEMBL1138199, “Identification of compounds with anti-West Nile Virus activity” (J Med Chem, 2006).

Test system in one data set: not listed separately
Briefly: Therapeutic index (CC50/EC50) in Vero cells. Particulars: monkey, read-out: Ratio CC50/EC50. Type of data set: cell-based. The essentials:
(§1)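 TI computed as CC50/EC50, using MTT CC50 and replicon EC50 in BHK-21 cells, or MTT CC50 and Rluc-FL-WNV EC50 in Vero cells.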
With `CN1CCN(C(=O)c2cccc3c(NC4CCN(Cc5ccccc5)CC4)c4ccccc4nc23)CC1`, the selectivity ratio amounted to 3.6.
For the compound `CN1CCN(C(=O)c2ccc3nc4ccccc4c(NC4CCN(Cc5ccccc5)CC4)c3c2)CC1`, the selectivity ratio is 3.2.
The same measure, in the same setting: in the case of `CN1CCN(C(=O)c2ccc3c(NCCc4c[nH]c5ccccc45)c4ccccc4nc3c2)CC1` it was below 1.5.
In the case of `CCN(CC)C(=O)c1ccc2c(NCCc3c[nH]c4ccccc34)c3ccccc3nc2c1`, the selectivity ratio stood at 1.8.
Take `CCN(CC)C(=O)c1ccc2nc3ccccc3c(NC3CCN(Cc4ccccc4)CC3)c2c1`: the selectivity ratio turned out to be 2.5.
Still for that read-out and setting: to `CCN(CC)C(=O)c1ccc2nc3ccccc3c(NCCc3c[nH]c4ccccc34)c2c1` belongs 5.
Consider `CN1CCN(C(=O)c2ccc3c(NC4CCN(Cc5ccccc5)CC4)c4ccccc4nc3c2)CC1`, for which the selectivity ratio worked out at 2.7.
With `CCN(CC)C(=O)c1cccc2c(NCCc3c[nH]c4ccccc34)c3ccccc3nc12`, the selectivity ratio is 2.5.

Test system in another data set: not listed separately
The data set is described as follows: Therapeutic index (CC50/EC50) in BHK21 cells. Type of data set: cell-based, BHK-21. Particulars: hamster, read-out: Ratio CC50/EC50. The essentials:
as §1
For the compound `CN1CCN(C(=O)c2cccc3c(NC4CCN(Cc5ccccc5)CC4)c4ccccc4nc23)CC1`, the selectivity ratio stood at 20.
On the same count and under the same terms, in the case of `CN1CCN(C(=O)c2ccc3nc4ccccc4c(NC4CCN(Cc5ccccc5)CC4)c3c2)CC1` it was 3.6; in that of `CN1CCN(C(=O)c2ccc3c(NCCc4c[nH]c5ccccc45)c4ccccc4nc3c2)CC1`, 11.
The same measure, in the same setting: in the case of `CCN(CC)C(=O)c1ccc2c(NCCc3c[nH]c4ccccc34)c3ccccc3nc2c1` it was 18; in that of `CCN(CC)C(=O)c1ccc2nc3ccccc3c(NC3CCN(Cc4ccccc4)CC3)c2c1`, 5.4; in that of `CCN(CC)C(=O)c1ccc2nc3ccccc3c(NCCc3c[nH]c4ccccc34)c2c1`, 4.4.
Turning to `CN1CCN(C(=O)c2ccc3c(NC4CCN(Cc5ccccc5)CC4)c4ccccc4nc3c2)CC1`, the selectivity ratio came out at 9.7.
For the compound `CCN(CC)C(=O)c1cccc2c(NCCc3c[nH]c4ccccc34)c3ccccc3nc12`, the selectivity ratio is 16.

Another data set deals with West Nile virus. The data set is described as follows: Inhibition of Rluc-FL-WNV replicon in Vero cells.
Details: not given
In kind it is functional, organism-based. A digest of the protocol:
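Vero cells infected with full-length WNV carrying Renilla luciferase reporter (Rluc-FL-WNV), covering entry, replication and assembly; inhibition read as suppression of luciferase signal. Compounds first screened at 30 µM in 1% DMSO final, then EC50 (µM) determined.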
A general note: In antiviral work, replicon cells carry a viral genome segment that copies itself.
Consider `CN1CCN(C(=O)c2cccc3c(NC4CCN(Cc5ccccc5)CC4)c4ccccc4nc23)CC1`, for which the EC50 came out at 22 µM.
Regarding `CN1CCN(C(=O)c2ccc3nc4ccccc4c(NC4CCN(Cc5ccccc5)CC4)c3c2)CC1`, the concentration giving a half-maximal response (EC50) was 25 µM. This EC50 and that of the compound before are within 1.5-fold of each other.
`CN1CCN(C(=O)c2ccc3c(NCCc4c[nH]c5ccccc45)c4ccccc4nc3c2)CC1`: the half-maximal effective concentration (EC50) was above 30 µM.
Take `CCN(CC)C(=O)c1ccc2c(NCCc3c[nH]c4ccccc34)c3ccccc3nc2c1`: the EC50 is 25 µM. That is a double-digit micromolar value.
Still for that read-out and setting: to `CCN(CC)C(=O)c1ccc2nc3ccccc3c(NC3CCN(Cc4ccccc4)CC3)c2c1` belongs 20 µM; to `CCN(CC)C(=O)c1ccc2nc3ccccc3c(NCCc3c[nH]c4ccccc34)c2c1`, 15 µM.
The same measure, in the same setting: to `CN1CCN(C(=O)c2ccc3c(NC4CCN(Cc5ccccc5)CC4)c4ccccc4nc3c2)CC1` belongs 30 µM; to `CCN(CC)C(=O)c1cccc2c(NCCc3c[nH]c4ccccc34)c3ccccc3nc12`, 20 µM.

In the next data set the test system is BHK-21. Briefly: Inhibition of West Nile virus VLP replicon in BHK21 cell line. In kind it is functional, cell-based. Particulars: Mesocricetus auratus. A digest of the protocol:
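Naive BHK-21 cells infected with virus-like particles, made by expressing WNV structural proteins in cells carrying the Rluc-Neo-Rep replicon, which package replicon RNA. This captures entry and replication but not assembly. Inhibition is read as suppression of Renilla luciferase signal. Compounds were given in 1% DMSO final, and EC50 is in µM.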
`CN1CCN(C(=O)c2cccc3c(NC4CCN(Cc5ccccc5)CC4)c4ccccc4nc23)CC1` had an EC50 of 20 µM.
The compound `CN1CCN(C(=O)c2ccc3nc4ccccc4c(NC4CCN(Cc5ccccc5)CC4)c3c2)CC1` gave an EC50 of 25 µM.
`CN1CCN(C(=O)c2ccc3c(NCCc4c[nH]c5ccccc45)c4ccccc4nc3c2)CC1`: the EC50 stood at 10 µM.
The compound `CCN(CC)C(=O)c1ccc2c(NCCc3c[nH]c4ccccc34)c3ccccc3nc2c1` came in with an EC50 of 7 µM.
For `CCN(CC)C(=O)c1ccc2nc3ccccc3c(NC3CCN(Cc4ccccc4)CC3)c2c1`, the EC50 was found to be 22 µM.
In turn, `CCN(CC)C(=O)c1ccc2nc3ccccc3c(NCCc3c[nH]c4ccccc34)c2c1` gave an EC50 of 20 µM.
As for `CN1CCN(C(=O)c2ccc3c(NC4CCN(Cc5ccccc5)CC4)c4ccccc4nc3c2)CC1`, the EC50 was found to be 8 µM.
Same read-out and setting: in the case of `CCN(CC)C(=O)c1cccc2c(NCCc3c[nH]c4ccccc34)c3ccccc3nc12` it was 9 µM.

A further data set deals with West Nile virus. Briefly: Inhibition of West Nile viral Rluc-Neo-Rep in BHK21 cell line. In kind it is functional, organism-based. The note with it: BHK-21. The essentials:
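BHK-21 cell line stably carrying Rluc-Neo-Rep replicon; inhibition read as suppression of Renilla luciferase signal. Initial screen at 30 µM, 1% DMSO final; EC50 (µM) then determined.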
`CN1CCN(C(=O)c2cccc3c(NC4CCN(Cc5ccccc5)CC4)c4ccccc4nc23)CC1` had an EC50 of 15 µM.
For the compound `CN1CCN(C(=O)c2ccc3nc4ccccc4c(NC4CCN(Cc5ccccc5)CC4)c3c2)CC1`, the EC50 was found to be 28 µM. Against the preceding compound, the EC50 is about 1.9-fold higher.
In the case of `CN1CCN(C(=O)c2ccc3c(NCCc4c[nH]c5ccccc45)c4ccccc4nc3c2)CC1`, a half-maximal response (EC50) required 13.7 µM.
For `CCN(CC)C(=O)c1ccc2c(NCCc3c[nH]c4ccccc34)c3ccccc3nc2c1`, the EC50 turned out to be 7 µM.
Turning to `CCN(CC)C(=O)c1ccc2nc3ccccc3c(NC3CCN(Cc4ccccc4)CC3)c2c1`, a half-maximal response (EC50) required 22 µM.
`CCN(CC)C(=O)c1ccc2nc3ccccc3c(NCCc3c[nH]c4ccccc34)c2c1` gave a concentration giving a half-maximal response (EC50) of 25 µM. This EC50 and that of the compound before are within 1.5-fold of each other.
The same measure, in the same setting: in the case of `CN1CCN(C(=O)c2ccc3c(NC4CCN(Cc5ccccc5)CC4)c4ccccc4nc3c2)CC1` it was 15.5 µM; in that of `CCN(CC)C(=O)c1cccc2c(NCCc3c[nH]c4ccccc34)c3ccccc3nc12`, 9.2 µM.

A further data set has as its system BHK-21. Briefly: Cytotoxicity against BHK21 cell line by MTT assay. In kind it is functional. The note with it: Mesocricetus auratus. A digest of the protocol: (§2)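 MTT cytotoxicity assay run in BHK-21 and Vero cells on compounds giving >50% Rluc inhibition in the primary screens; CC50 reported in µM.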
Consider `CN1CCN(C(=O)c2cccc3c(NC4CCN(Cc5ccccc5)CC4)c4ccccc4nc23)CC1`, for which the CC50 stood at 300 µM.
The same measure, in the same setting: to `CN1CCN(C(=O)c2ccc3nc4ccccc4c(NC4CCN(Cc5ccccc5)CC4)c3c2)CC1` belongs 100 µM; to `CN1CCN(C(=O)c2ccc3c(NCCc4c[nH]c5ccccc45)c4ccccc4nc3c2)CC1`, 150 µM.
Still for that read-out and setting: in the case of `CCN(CC)C(=O)c1ccc2c(NCCc3c[nH]c4ccccc34)c3ccccc3nc2c1` it was 125 µM; in that of `CCN(CC)C(=O)c1ccc2nc3ccccc3c(NC3CCN(Cc4ccccc4)CC3)c2c1`, 120 µM; in that of `CCN(CC)C(=O)c1ccc2nc3ccccc3c(NCCc3c[nH]c4ccccc34)c2c1`, 110 µM.
`CN1CCN(C(=O)c2ccc3c(NC4CCN(Cc5ccccc5)CC4)c4ccccc4nc3c2)CC1` had a CC50 of 150 µM.
As for `CCN(CC)C(=O)c1cccc2c(NCCc3c[nH]c4ccccc34)c3ccccc3nc12`, the CC50 was 150 µM.

For another data set, the system named is Vero. The data set is described as follows: Cytotoxicity against Vero cells by MTT assay. In kind it is functional. Particulars: Chlorocebus sabaeus. The essentials: as §2
For orientation: Tetrazolium assays rely on reduction of a dye to a coloured formazan, in cell work by metabolically active cells.
`CN1CCN(C(=O)c2cccc3c(NC4CCN(Cc5ccccc5)CC4)c4ccccc4nc23)CC1` showed a CC50 of 80 µM.
`CN1CCN(C(=O)c2ccc3nc4ccccc4c(NC4CCN(Cc5ccccc5)CC4)c3c2)CC1` yielded a half-maximal cytotoxic concentration (CC50) of 80 µM.
On to `CN1CCN(C(=O)c2ccc3c(NCCc4c[nH]c5ccccc45)c4ccccc4nc3c2)CC1`, for which the 50% cytotoxic concentration (CC50) is 45 µM.
The same measure, in the same setting: to `CCN(CC)C(=O)c1ccc2c(NCCc3c[nH]c4ccccc34)c3ccccc3nc2c1` belongs 45 µM; to `CCN(CC)C(=O)c1ccc2nc3ccccc3c(NC3CCN(Cc4ccccc4)CC3)c2c1`, 50 µM; to `CCN(CC)C(=O)c1ccc2nc3ccccc3c(NCCc3c[nH]c4ccccc34)c2c1`, 75 µM.
Compound `CN1CCN(C(=O)c2ccc3c(NC4CCN(Cc5ccccc5)CC4)c4ccccc4nc3c2)CC1` returned a CC50 of 80 µM.
As for `CCN(CC)C(=O)c1cccc2c(NCCc3c[nH]c4ccccc34)c3ccccc3nc12`, half-maximal cytotoxicity (CC50) was put at 50 µM. Compared with the last compound, the CC50 is about 1.6-fold lower.

As a reminder, the EC50 is the concentration giving half of the maximal effect. Higher therefore signals weaker potency. The CC50 is the concentration giving 50% cytotoxicity. Read a high CC50 as lower toxicity to the cells.
